Tests used:
[1] = molecular target: Beta-secretase 1 (Homo sapiens) (UniProt P56817); test: Inhibition of recombinant human BACE1 using SEVNLDAEFRKKRR substrate at up to 5 uM after 3 hrs
Outline: (§1)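 Outsourced microfluidic protease panel. Compound was preincubated with each protease for 30 min at 25 °C, then peptide substrate was added for 3 h at 25 °C and quenched with SDS/EDTA/iodoacetate. Substrate-to-product conversion was measured on LabChip. Compounds were tested singly in a 12-point 3-fold dilution series, top 20 μM (5 μM for two reference compounds).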

[2] = molecular target: Cathepsin D (Homo sapiens) (UniProt P07339); test: Inhibition of recombinant human cathepsin D using EVNLDAEFRK substrate at up to 5 uM after 3 hrs; outline: as §1
Chain of Cathepsin D (Homo sapiens) (P07339 65-162 limits assumed): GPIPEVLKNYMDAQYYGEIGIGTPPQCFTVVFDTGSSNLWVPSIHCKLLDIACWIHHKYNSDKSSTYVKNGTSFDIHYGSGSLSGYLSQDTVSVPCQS
Chain of Cathepsin D (Homo sapiens) (P07339 169-412 limits assumed): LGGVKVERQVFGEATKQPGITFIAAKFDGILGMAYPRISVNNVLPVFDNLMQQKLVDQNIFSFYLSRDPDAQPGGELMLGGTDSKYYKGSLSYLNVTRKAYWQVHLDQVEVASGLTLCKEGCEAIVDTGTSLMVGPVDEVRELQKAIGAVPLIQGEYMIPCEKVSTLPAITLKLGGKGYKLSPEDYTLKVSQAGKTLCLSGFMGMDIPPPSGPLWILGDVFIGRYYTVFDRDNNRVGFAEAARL

[3] = molecular target: T1, Caspase-1 (Homo sapiens) (UniProt P29466); test: Inhibition of recombinant human caspase 1 using WEHDGPKR substrate at up to 5 uM after 3 hrs; outline: as §1
T1 sequence (whole entry): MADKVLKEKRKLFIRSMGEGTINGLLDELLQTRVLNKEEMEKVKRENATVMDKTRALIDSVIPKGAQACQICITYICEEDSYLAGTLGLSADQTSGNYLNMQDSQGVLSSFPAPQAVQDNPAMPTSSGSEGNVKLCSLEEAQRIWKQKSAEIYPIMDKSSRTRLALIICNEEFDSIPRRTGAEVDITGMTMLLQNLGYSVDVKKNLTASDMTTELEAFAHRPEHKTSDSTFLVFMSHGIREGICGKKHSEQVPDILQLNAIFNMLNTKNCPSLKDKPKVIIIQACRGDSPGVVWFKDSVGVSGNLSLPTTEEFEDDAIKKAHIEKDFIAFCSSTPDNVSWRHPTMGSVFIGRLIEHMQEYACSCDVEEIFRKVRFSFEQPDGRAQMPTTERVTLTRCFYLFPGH

[4] = molecular target: T2, Caspase-2 (Homo sapiens) (UniProt P42575); test: Inhibition of recombinant human caspase 2 using DEVDAA substrate at up to 5 uM after 3 hrs; outline: as §1
T2 sequence (whole entry): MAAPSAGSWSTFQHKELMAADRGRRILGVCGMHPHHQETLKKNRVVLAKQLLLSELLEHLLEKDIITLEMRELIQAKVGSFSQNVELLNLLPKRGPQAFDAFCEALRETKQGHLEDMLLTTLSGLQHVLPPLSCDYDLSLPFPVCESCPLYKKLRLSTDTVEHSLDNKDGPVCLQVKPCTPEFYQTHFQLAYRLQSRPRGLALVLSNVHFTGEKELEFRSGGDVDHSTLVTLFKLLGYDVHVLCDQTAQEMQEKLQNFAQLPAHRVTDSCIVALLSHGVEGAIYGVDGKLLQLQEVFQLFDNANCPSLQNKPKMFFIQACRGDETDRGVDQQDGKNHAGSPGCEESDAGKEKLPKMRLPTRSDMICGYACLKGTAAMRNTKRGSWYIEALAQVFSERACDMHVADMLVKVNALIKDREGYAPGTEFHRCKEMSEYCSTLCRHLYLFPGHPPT

[5] = molecular target: T3, Caspase-5 (Homo sapiens) (UniProt P51878); test: Inhibition of recombinant human caspase 5 using LEHDGP substrate at up to 5 uM after 3 hrs; outline: as §1
T3 sequence (whole entry): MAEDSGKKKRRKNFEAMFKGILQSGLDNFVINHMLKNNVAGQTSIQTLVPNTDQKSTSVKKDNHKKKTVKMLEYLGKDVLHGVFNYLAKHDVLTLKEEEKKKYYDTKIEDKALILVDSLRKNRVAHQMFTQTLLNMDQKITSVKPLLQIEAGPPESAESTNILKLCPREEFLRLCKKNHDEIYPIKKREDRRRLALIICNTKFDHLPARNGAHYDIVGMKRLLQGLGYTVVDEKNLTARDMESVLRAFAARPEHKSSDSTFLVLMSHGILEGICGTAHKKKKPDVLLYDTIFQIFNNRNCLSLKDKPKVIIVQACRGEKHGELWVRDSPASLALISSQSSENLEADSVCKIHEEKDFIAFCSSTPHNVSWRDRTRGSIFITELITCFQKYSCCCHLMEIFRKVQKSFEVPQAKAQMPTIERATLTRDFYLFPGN

[6] = molecular target: T4, Caspase-6 (Homo sapiens) (UniProt P55212); test: Inhibition of recombinant human caspase 6 using VEHDGG substrate at up to 5 uM after 3 hrs; outline: as §1
T4 sequence (whole entry): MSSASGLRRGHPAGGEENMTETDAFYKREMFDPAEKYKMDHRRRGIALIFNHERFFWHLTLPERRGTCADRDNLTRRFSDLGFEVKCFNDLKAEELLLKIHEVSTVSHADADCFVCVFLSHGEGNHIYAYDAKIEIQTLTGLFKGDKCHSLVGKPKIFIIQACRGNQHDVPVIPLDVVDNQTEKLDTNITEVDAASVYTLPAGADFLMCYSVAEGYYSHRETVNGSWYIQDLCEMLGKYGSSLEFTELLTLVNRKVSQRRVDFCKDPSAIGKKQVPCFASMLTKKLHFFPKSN

[7] = molecular target: T5, Cathepsin K (Homo sapiens) (UniProt P43235); test: Inhibition of recombinant human cathepsin K using HHQKLVFFAE substrate at up to 5 uM after 3 hrs; outline: as §1
T5 sequence (whole entry): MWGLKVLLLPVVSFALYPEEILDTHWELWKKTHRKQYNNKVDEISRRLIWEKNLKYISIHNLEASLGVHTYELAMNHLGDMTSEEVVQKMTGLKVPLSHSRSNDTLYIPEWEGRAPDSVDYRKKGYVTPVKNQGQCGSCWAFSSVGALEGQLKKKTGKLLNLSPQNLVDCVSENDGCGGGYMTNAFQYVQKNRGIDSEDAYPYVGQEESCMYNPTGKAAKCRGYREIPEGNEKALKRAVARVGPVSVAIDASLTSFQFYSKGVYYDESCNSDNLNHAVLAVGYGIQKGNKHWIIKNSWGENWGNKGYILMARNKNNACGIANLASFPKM

[8] = molecular target: Procathepsin L (Homo sapiens) (UniProt P07711); test: Inhibition of recombinant human cathepsin L using GGALRAG substrate at up to 5 uM after 3 hrs
Chain of Procathepsin L (Homo sapiens) (P07711 114-333 limits assumed): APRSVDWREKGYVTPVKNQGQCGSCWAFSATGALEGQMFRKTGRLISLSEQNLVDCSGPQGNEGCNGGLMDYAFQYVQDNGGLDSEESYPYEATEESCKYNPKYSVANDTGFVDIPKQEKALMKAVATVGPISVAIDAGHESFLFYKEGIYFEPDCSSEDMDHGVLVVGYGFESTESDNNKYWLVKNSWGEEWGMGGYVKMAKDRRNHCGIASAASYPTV
Outline: (§2)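 In this microfluidic protease panel, enzyme and compound were preincubated 30 min at 25 °C. The peptide substrate was added and the reaction was incubated 3 h at 25 °C, then quenched (SDS, EDTA, iodoacetate). Activity was read as % substrate converted to product. Dose–response was singlicate, 12-point 3-fold dilutions spanning 5 μM to 0.028 nM. IC50 was the concentration leaving 50% activity relative to no-compound control.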

[9] = molecular target: Furin (Homo sapiens) (UniProt P09958); test: Inhibition of recombinant human furin using RRVKRSLD substrate at up to 5 uM after 3 hrs; outline: as §2
Chain of Furin (Homo sapiens) (P09958 whole entry): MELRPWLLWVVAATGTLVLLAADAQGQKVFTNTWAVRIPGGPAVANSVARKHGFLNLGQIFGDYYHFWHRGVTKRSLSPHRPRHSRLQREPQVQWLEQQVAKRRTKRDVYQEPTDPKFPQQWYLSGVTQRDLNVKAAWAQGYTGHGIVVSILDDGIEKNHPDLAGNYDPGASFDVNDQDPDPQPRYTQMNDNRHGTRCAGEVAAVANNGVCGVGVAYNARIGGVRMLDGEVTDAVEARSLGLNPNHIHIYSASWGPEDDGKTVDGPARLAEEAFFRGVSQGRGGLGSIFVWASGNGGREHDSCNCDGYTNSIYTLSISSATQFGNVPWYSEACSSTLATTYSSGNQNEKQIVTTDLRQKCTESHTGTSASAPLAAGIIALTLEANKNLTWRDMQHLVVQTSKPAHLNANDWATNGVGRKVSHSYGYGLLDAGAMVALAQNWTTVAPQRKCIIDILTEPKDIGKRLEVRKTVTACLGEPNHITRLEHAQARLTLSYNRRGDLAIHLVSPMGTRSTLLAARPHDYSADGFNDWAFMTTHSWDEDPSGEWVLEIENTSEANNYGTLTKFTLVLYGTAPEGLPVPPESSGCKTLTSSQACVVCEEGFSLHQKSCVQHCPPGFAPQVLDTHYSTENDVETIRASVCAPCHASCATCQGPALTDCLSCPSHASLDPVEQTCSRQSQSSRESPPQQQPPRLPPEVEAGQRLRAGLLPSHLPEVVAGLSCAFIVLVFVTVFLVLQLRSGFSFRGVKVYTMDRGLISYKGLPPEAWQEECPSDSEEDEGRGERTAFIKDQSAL

[10] = molecular target: CYP3A4 (Homo sapiens, UniProt P08684); test: Inhibition of CYP3A4 (unknown origin) using midazolam substrate at 20 uM; type: ADME; conditions: probe midazolam
Chain of CYP3A4 (P08684 whole entry): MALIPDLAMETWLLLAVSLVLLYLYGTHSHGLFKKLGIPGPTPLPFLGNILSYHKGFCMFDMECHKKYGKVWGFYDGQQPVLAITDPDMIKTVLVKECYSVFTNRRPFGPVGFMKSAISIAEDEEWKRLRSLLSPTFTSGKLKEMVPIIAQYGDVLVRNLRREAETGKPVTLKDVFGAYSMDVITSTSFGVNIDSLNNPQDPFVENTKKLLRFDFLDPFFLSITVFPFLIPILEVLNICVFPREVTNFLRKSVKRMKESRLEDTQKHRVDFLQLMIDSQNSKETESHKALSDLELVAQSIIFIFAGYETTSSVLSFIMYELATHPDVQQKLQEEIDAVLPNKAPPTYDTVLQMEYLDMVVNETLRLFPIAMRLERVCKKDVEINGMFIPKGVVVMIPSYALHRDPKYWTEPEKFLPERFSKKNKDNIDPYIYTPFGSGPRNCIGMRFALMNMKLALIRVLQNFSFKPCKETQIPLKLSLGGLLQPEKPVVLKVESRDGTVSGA
Outline: (§3)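 Human liver microsomes with probe substrate and an NADPH-regenerating system in 0.1 M potassium phosphate pH 7.4 at 37 °C, run in duplicate. Inhibitor at 0–20 μM (0–2.5 μM for one compound), eight concentrations. Reactions were stopped with acetonitrile/formic acid containing isotope-labelled internal standard, and metabolite area ratios were compared with and without inhibitor. IC50 was taken by linear interpolation between bracketing concentrations.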

[11] = molecular target: Cytochrome P450 3A4 (Homo sapiens, UniProt P08684); test: Inhibition of CYP3A4 (unknown origin) using testosterone substrate at 20 uM; type: ADME; outline: as §3
Chain of Cytochrome P450 3A4 (P08684 whole entry): as above

Chain of Beta-secretase 1 (Homo sapiens) (P56817 whole entry): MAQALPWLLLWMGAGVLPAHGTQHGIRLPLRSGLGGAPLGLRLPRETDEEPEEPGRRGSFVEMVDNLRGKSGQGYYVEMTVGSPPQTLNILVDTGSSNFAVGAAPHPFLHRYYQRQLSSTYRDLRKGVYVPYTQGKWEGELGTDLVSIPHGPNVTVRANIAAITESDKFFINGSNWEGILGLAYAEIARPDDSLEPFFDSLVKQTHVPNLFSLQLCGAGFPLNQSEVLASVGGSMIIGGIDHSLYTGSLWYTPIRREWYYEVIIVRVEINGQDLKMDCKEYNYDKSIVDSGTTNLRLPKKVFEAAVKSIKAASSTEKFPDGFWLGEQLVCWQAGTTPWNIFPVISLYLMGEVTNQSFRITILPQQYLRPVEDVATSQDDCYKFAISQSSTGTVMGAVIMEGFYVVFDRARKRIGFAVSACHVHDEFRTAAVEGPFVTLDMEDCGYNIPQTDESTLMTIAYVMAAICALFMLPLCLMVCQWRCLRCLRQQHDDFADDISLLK

Row | inhibition [1] | inhibition [2] | inhibition [3] | inhibition [4] | inhibition [5] | inhibition [6] | inhibition [7] | inhibition [8] | inhibition [9] | SMILES | inhibition at 20 µM [10] | inhibition (INH) [11]
1 | < 10% | < 10% | < 10% | < 10% | < 10% | < 10% | < 10% | < 10% | < 10% | Cc1cc(CNC(=O)c2cc(C(=O)NCc3ccc(F)c(C)c3)ncn2)ccc1F | < 50% | > 10%
2 |  |  |  |  |  |  |  |  |  | COC(=O)c1ccc(CSc2nc3c(c(=O)[nH]2)CCC3)cc1 | < 50% | < 50%
3 | < 10% | < 10% | < 10% | < 10% | < 10% | < 10% | > 10% | < 10% | < 10% | Cn1c(=O)n(Cc2ccc(C(=O)O)cc2)c(=O)c2cc(C#CCc3ccccc3)ccc21 |  | 

Source: ChEMBL document CHEMBL3352788, “Characterization of selective exosite-binding inhibitors of matrix metalloproteinase 13 that prevent articular cartilage degradation in vitro” (J Med Chem, 2014)
